# Compounds with a hit are over-represented: about 6.4% of the library has one in this group of screens.
# WT yeast gro inh – growth inhibition of WT yeast, mitochondrial fusion screen. actives 2.1% (n = 190,000). mitochondrial fusion phenotypic screen, WT strain. AID 1362. inhibition, % at 10 µM; in the data active = inhibition above about 58%; tested in S. cerevisiae
# GRIN3A LBD mod – modulates the human NR3A ligand-binding domain; NR3A LBD differential scanning fluorimetry, Tm shift; 0% = protein alone, 100% = glycine-bound protein; Tm shift relative to glycine control, % at 25 µM; actives 2.5% (n = 340,000);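 active = melting temperature shift of at least 10% of the positive control shift, at one fixed dose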
# CHOP inh – blocks CHOP induction under ER stress; CHO-K1 CHOP-promoter luciferase, tunicamycin-induced, 15-18 h; inhibition, % at 10 µM; actives 3.8% (n = 220,000); AID 2732;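 active = compounds that reduced the stress-induced luciferase reporter signal by more than about 70% of percent inhibition, limit read from the data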;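 note: 0% = tunicamycin plus vehicle and 100% = wells without tunicamycin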
# EBV gp42 inh – EBV gp42 inhibition | AID 1085 | Fluorescence polarization binding assay, mP read-out | actives 0.42% (n = 220,000) | inhibition, % (tested at 21.74 µM); in the data active = inhibition above about 50%
# Target sequence (Q1HVG2 whole entry, looked up): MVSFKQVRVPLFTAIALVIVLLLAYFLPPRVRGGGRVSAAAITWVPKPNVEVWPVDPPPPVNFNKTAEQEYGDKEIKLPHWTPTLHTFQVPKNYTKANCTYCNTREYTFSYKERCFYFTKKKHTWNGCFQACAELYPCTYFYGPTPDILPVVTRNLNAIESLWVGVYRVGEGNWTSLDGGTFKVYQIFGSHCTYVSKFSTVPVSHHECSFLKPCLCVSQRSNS
# MPTP block – permeability transition pore inhibition; isolated mouse mitochondria, Ca2+ swelling absorbance, 30 min; actives 1.4% (n = 360,000); inhibition, % at 10 µM;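 active = inhibition of 50% or more, scaled per plate between neutral and stimulator controls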;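 note: 0% = DMSO wells given calcium and 100% = 1 mM EGTA wells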
# Tb MetRS inh – blocks T. brucei methionyl-tRNA synthetase activity; AID 624268; actives 0.4% (n = 360,000); inhibition, % at 11.9 µM; purified T. brucei MetRS, ATP depletion, Kinase-Glo luminescence;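 active = inhibition above a per-plate cutoff of the control wells' mean inhibition plus 3 SD, cut at about 5.5% in these data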;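 note: 0% = DMSO wells median and 100% = median of wells with control inhibitor compound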
#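 assay system = parasite MetRS enzyme | timing = 15 min preincubation, 2 h reaction, all 25 °C | evaluation = percent inhibition relative to median high and low control wells | medium = HEPES buffer containing pyrophosphatase, BSA, spermine, DTT | compound = single dose, 11.9 µM final nominal, 0.9% final DMSO | detection = Kinase-Glo luminescence, ATP depletion format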
# An asterisk follows results filed as active; nt = no result given.
SMILES,WT yeast gro inh,GRIN3A LBD mod,CHOP inh,EBV gp42 inh,MPTP block,Tb MetRS inh
O=C(O)/C=C/c1cccc(NC(=O)Nc2ccc([N+](=O)[O-])cc2)c1,nt,17.9*,nt,nt,2.0,-0.8
CC1(C)C(=O)Nc2ccccc2N1C(=O)COC(=O)c1cc(S(=O)(=O)N2CCOCC2)ccc1F,12.9,-0.3,-17.9,18.6,-1.3,-0.6
Cc1ccsc1C(=O)OCC(=O)N1CC(C)CC(C)C1 (configuration not stated),nt,1.8,nt,nt,-0.1,-0.1
COc1ccc(OC)c2c1C(=O)C(Cl)=C(Cl)C2=O,nt,-22.6,106.1*,-38.6,4.7,-0.7
Cc1[nH]c(SCC(=O)Nc2cc(S(C)(=O)=O)ccc2Cl)nc1Cc1ccccc1,nt,1.1,nt,nt,3.1,-0.2
CCCn1c2c(c(O)c(C(=O)Nc3nccs3)c1=O)CCCC2,75.8*,-2.0,-20.6,10.8,1.5,-0.8
Cc1ccc(-c2csc(NC(=S)NC(=O)c3ccco3)n2)cc1,-25.1,20.0*,14.3,-12.1,1.7,1.9
Oc1ccc2ccccc2c1CNc1ccc(Br)cc1,nt,14.9*,nt,nt,nt,nt
O=C(CCn1cccn1)N1CCCC(N2CCN(c3cccc(Cl)c3)CC2)C1 (configuration not stated),nt,-2.0,nt,nt,-1.4,-0.4
Nc1ccc(-c2nc3ccc(-c4nc5ccccc5o4)cc3[nH]2)cc1,16.9,17.8*,-22.3,-2.5,-0.3,-0.2
COc1ccc(NC(=O)Cn2nnc(-c3ccccc3NS(=O)(=O)c3ccc(OC)cc3)n2)cc1,-10.3,1.3,15.0,-8.5,2.7,-0.3
CCn1c(SCC(=O)Nc2ccc3c(c2)OCO3)nc2ccccc21,2.9,-0.8,8.3,-14.2,1.4,-0.9
O=C(N/N=C/c1cc([N+](=O)[O-])ccc1O)c1c[nH]c2ccccc12,nt,27.2*,80.7*,-4.7,5.0,0.6
CCOc1ccc(NC(=O)Cn2nnc(-c3ccccc3NC(=O)CC)n2)cc1,4.1,-7.2,-6.2,-25.0,4.8,-0.5
O=C(O)c1ccccc1NC(=O)C(Cc1ccccc1)N1C(=O)c2ccccc2C1=O (configuration not stated),nt,-28.9,nt,nt,0.2,-0.5
COc1ccc(-c2nc(NC(=O)C3CCN(c4nc5ccccc5o4)CC3)sc2C)cc1,22.1,-4.2,78.1*,3.2,2.8,-0.6
CCCCN(CCCC)S(=O)(=O)c1ccc(NS(=O)(=O)c2ccc(NC(C)=O)cc2)cc1,1.0,12.8*,93.0*,-23.6,-1.0,-0.4
COc1ccc(/C=N/NC(=O)c2cccc(NC(=O)c3ccc(Cl)cc3)c2)c(OC)c1,-9.9,10.8*,44.2,-8.1,4.4,-0.3
Cc1cc(C)c(C)c(N=Nc2nc3ccccc3n2C)c1C,84.0*,19.0*,52.4,-4.6,1.4,-0.9
Cc1[nH]n(-c2ccccc2)c(=O)c1C=Nc1ccc(S(=O)(=O)Nc2nccs2)cc1,5.0,-3.0,3.8,18.0,3.5,-0.3
COc1ccc(/C=N/NC(=O)c2nnn(-c3nonc3N)c2CN(C)c2ccccc2)cc1,nt,24.1*,nt,nt,0.2,-0.1
COc1cc2c(=O)c(-c3ccc(O)cc3)coc2cc1OC1OC(CO)C(O)C(O)C1O (configuration not stated),0.2,1.9,12.0,-0.2,-1.3,-0.1
COc1cc(C2Nc3ccccc3C(=O)N2c2ccccc2OC)ccc1O (configuration not stated),-26.9,-0.9,-8.9,-7.6,-0.7,-0.1
Cc1cc(C)nc(SC2=CS(=O)(=O)c3ccccc32)n1,-5.1,1.0,-30.3,-30.9,1.7,-0.9
NS(=O)(=O)c1ccc(CCNC(=O)C2CCC(Cn3c(=S)[nH]c4ccccc4c3=O)CC2)cc1 (configuration not stated),-2.6,-19.3,-4.5,-12.8,-0.8,-0.2
SMILES,WT yeast gro inh,GRIN3A LBD mod,CHOP inh,EBV gp42 inh,MPTP block,Tb MetRS inh
CC(=O)NCCC(=O)NCC1(N(C)Cc2ccccc2)Cc2ccccc2C1,nt,0.9,nt,nt,-0.2,-0.6
COCCOc1ccc(C(F)(F)F)cc1NC(=O)c1ccc(C(F)(F)F)cc1,-8.9,-6.9,12.9,-15.8,8.1,-1.6
COc1ccccc1CNC(=O)c1cc(-c2cccnc2)nc2ccccc12,-8.3,-1.8,29.4,-11.2,-1.3,0.3
CC(C)=CCc1c(-c2ccc(O)cc2O)oc2c3c(cc(O)c2c1=O)OC(C)(C)C=C3,nt,26.7*,nt,nt,nt,nt
O=C(CSc1nc2[nH]ncc2c(=O)[nH]1)Nc1ccccc1F,nt,14.1*,nt,nt,-1.2,-0.3
CCOC(=O)c1cnc2ccc(OCC)cc2c1N1CCN(c2ccccc2OC)CC1,79.1*,3.9,87.8*,-23.1,0.7,-0.5
COC(=O)C1(C)NC(c2cccc(C)c2)C2C(=O)N(c3ccccc3)C(=O)C21 (configuration not stated),nt,nt,nt,nt,0.6,0.0
O=C(NCC1COc2ccccc2O1)c1ccc(NC(=O)C2CCCO2)cc1 (configuration not stated),6.1,-0.8,20.9,-10.7,0.0,0.8
COC(=O)c1sc(-c2ccc(Cl)cc2)cc1NC(=O)c1ccccc1C(=O)O,nt,3.0,68.0,-13.2,-2.5,-0.5
Cc1cccc2sc(NC(=O)CNS(=O)(=O)c3ccc(Br)s3)nc12,-5.0,10.7*,22.3,-11.3,26.3,-0.8
Nc1ncccc1OCc1cccc(C(F)(F)F)c1,34.9,1.2,11.3,-2.7,0.2,-1.2
C/C=C/c1ccc(OCCCCOc2ccccc2C(C)=O)c(OC)c1,21.0,17.8*,60.7,-7.1,9.2,-0.4
O=C(CSc1nc(-c2ccccc2)cc(C(F)(F)F)n1)NCc1ccco1,19.6,0.3,11.7,8.0,0.4,0.3
CCOc1ccc(-c2cc(C(=O)NCc3cc(OC)cc(OC)c3)[nH]n2)c(C)c1,nt,nt,nt,nt,1.6,-0.3
Cc1ccc(C(O)c2ncc(-c3ccc4ccccc4c3)[nH]2)cc1 (configuration not stated),nt,nt,nt,nt,2.8,0.0
CC(=O)Cc1nsc(NC(=O)c2cn(-c3ccccc3)nc2-c2ccc(Br)cc2)n1,-15.3,31.4*,61.2,-47.4,37.3,-0.8
CNc1ccccc1C(C)(C)c1cc(-c2cccc([N+](=O)[O-])c2)no1,51.8,1.7,42.0,-10.1,0.2,-0.4
CN(C)CCN=Cc1c(O)n(-c2ccc(S(=O)(=O)N3CCOCC3)cc2)c(=O)c2ccccc12,nt,14.1*,nt,nt,-0.8,-0.8
Cc1ccc2nc(SCC(=O)c3ccc(Cl)s3)[nH]c2c1,-7.1,-2.5,70.7*,-19.7,17.2,1.4
CCN1C(=O)[C@@H]2[C@@H](c3ccc(-c4ccccc4)cc3)N3CCC[C@@]3(C(=O)OC)[C@@H]2C1=O,nt,2.3,nt,nt,-0.3,-0.3
Cc1ccc(-n2ncc3c(SCC(=O)NNC(=O)c4ccco4)ncnc32)cc1,-5.9,-4.7,-1.7,-15.8,-0.3,0.1
CCc1cccc(CC)c1NC(=O)COC(=O)/C(C#N)=C/c1ccc(OC)cc1,12.4,6.7,75.0*,-52.9,1.2,0.3
O=C(N/N=C\c1ccc[nH]1)c1cncc(Br)c1,nt,1.8,nt,nt,-0.2,0.5
Cc1cccc2cc(C#N)c(SCc3nnc(-c4ccccc4[N+](=O)[O-])o3)nc12,14.5,-1.0,-8.5,-5.9,-0.5,-0.9
CC(=O)/C(N)=N/Nc1cccc(Cl)c1,43.3,20.3*,3.1,-12.3,6.9,0.3
CC(C)CCNc1nc2c(c(=O)[nH]c(=O)n2C)n1CC(O)COC(C)C (configuration not stated),-0.5,-2.6,29.2,-11.7,0.5,-1.0
CC(=O)Nc1cccc(C(=O)OC(C(=O)c2ccc(C)c(C)c2)c2ccccc2)c1 (configuration not stated),11.0,3.7,37.9,20.4,8.1,-0.3
Cc1cc(C)cc(NC(=O)CN2C(=O)NC(Cc3c[nH]c4ccccc34)C2=O)c1 (configuration not stated),nt,3.7,nt,nt,-0.3,-0.3
O=C(Nc1cccc(NC(=O)c2ncn[nH]2)c1)c1cccc(Cl)c1,6.8,12.1*,17.9,-11.9,0.5,-0.5
